In ChEMBL document CHEMBL1128482, “Syntheses, calcium channel agonist-antagonist modulation activities, and voltage-clamp studies of isopropyl 1,4-dihydro-2,6-dimethyl-3-nitro-4-pyridinylpyridine-5-carboxylate racemates and enantiomers” (J Med Chem, 1995):
One block for each compound: values may come before it.

Key:
Cavia porcellus [1] = organism: Cavia porcellus; test: Calcium channel agonist activity in guinea pig left atrium (GPLA) at 10e-8 M; assay type: functional; settings: Cardiac atrium
Outline: (§1)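 Isolated guinea pig left atrium: positive inotropic response was taken as the percentage increase in contractile force over the tissue's basal force measured without test compound.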

Cavia porcellus [2] = organism: Cavia porcellus; test: Calcium channel agonist activity in guinea pig ileum longitudinal smooth muscle (GPILSM) at 10e-6 M; assay type: functional, organism-based
Cavia porcellus [3] = organism: Cavia porcellus; test: Calcium channel agonist activity in guinea pig left atrium (GPLA) at 10e-6 M; assay type: functional; settings: Cardiac atrium; outline: as §1
Cavia porcellus [4] = organism: Cavia porcellus; test: Calcium channel antagonist activity in guinea pig ileum longitudinal smooth muscle (GPILSM) at 10e-6 M; assay type: functional, organism-based
Cavia porcellus [5] = organism: Cavia porcellus; test: Calcium channel agonist activity in guinea pig ileum longitudinal smooth muscle (GPILSM) at 10e-5 M; assay type: functional, organism-based
Cavia porcellus [6] = organism: Cavia porcellus; test: Calcium channel agonist activity in guinea pig left atrium (GPLA) at 10e-5 M; assay type: functional; settings: Cardiac atrium; outline: as §1
Cavia porcellus [7] = organism: Cavia porcellus; test: Calcium channel agonist activity in guinea pig ileum longitudinal smooth muscle (GPILSM) at 10e-7 M; assay type: functional, organism-based
Cavia porcellus [8] = organism: Cavia porcellus; test: Calcium channel agonist activity in guinea pig left atrium (GPLA) at 10e-7 M; assay type: functional; settings: Cardiac atrium; outline: as §1
Cavia porcellus [9] = organism: Cavia porcellus; test: Calcium channel antagonist activity in guinea pig ileum longitudinal smooth muscle (GPILSM) at 10e-7 M; assay type: functional, organism-based
Cavia porcellus [10] = organism: Cavia porcellus; test: Calcium channel agonist activity in guinea pig left atrium (GPLA) at 10e-8 M; settings: Cardiac atrium
Cavia porcellus [11] = organism: Cavia porcellus; test: Calcium channel agonist activity in guinea pig left atrium (GPLA) at 10e-9 M; settings: Cardiac atrium

Structure (SMILES): CC1=NC(C)=C([N+](=O)[O-])C(c2ccccn2)/C1=C(\O)OC(C)C (racemic)
- EC50 (Cavia porcellus [1]): 0.0458 µM
- EC50 (Cavia porcellus [2]): 5.27 µM
- EC50 (Cavia porcellus [3]): 9.67 µM
- IC50 (Cavia porcellus [4]): 4.87 µM

Structure (SMILES): COC(=O)C1=C(C)NC(C)=C([N+](=O)[O-])C1c1ccccc1C(F)(F)F (centres undefined)
- EC50 (Cavia porcellus [7]): 0.23 µM
- EC50 (Cavia porcellus [8]): 0.77 µM

Structure (SMILES): CC1=NC(C)=C([N+](=O)[O-])C(c2ccccn2)/C1=C(\O)OC(C)C (centres undefined)
- IC50 (Cavia porcellus [9]): 0.207 µM
- EC50 (Cavia porcellus [2]): 5.27 µM
- EC50 (Cavia porcellus [10]): 0.0458 µM
- EC50 (Cavia porcellus [11]): 0.00446 µM

Now from value to compound:

- EC50 (Cavia porcellus [3]): 8.05 µM
- EC50 (Cavia porcellus [5]): 35 µM
Structure (SMILES): CC1=NC(C)=C([N+](=O)[O-])C(c2ccncc2)/C1=C(\O)OC(C)C (racemic)

- EC50 (Cavia porcellus [6]): 28.5 µM
- EC50 (Cavia porcellus [5]): 48 µM
Structure (SMILES): CC1=NC(C)=C([N+](=O)[O-])C(c2cccnc2)/C1=C(\O)OC(C)C (racemic)
